Experimental data as given in ChEMBL document CHEMBL5608194, “Novel neuroprotective 5,6-dihydropyrido[2',1':2,3]imidazo[4,5-c]quinoline derivatives acting through cholinesterase inhibition and CB2 signaling modulation” (Eur J Med Chem, 2024).

Experiments:
SH-SY5Y [1] = experiment: Cytotoxicity against human SH-SY5Y cells assessed as cell death at 10 uM incubated for 72 hrs by propidium iodide staining based fluorescence assay; format: toxicity
Method in brief: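 SH-SY5Y differentiated to neuron-like phenotype with 10 μM all-trans retinoic acid for 48 h, 20 000 cells/well. Compounds from DMSO stocks (DMSO ≤0.5 %) added, then 72 h exposure. Control wells lysed with 1 % Triton X-100 for 1 min, then all wells stained with propidium iodide for fluorescence read-out. Dead-cell proportion expressed relative to Triton X-100-treated control.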

SH-SY5Y [2] = experiment: Neuroprotective activity against ATRA-differentiated and 3-NPA induced cell death in human SH-SY5Y cells assessed as cell death at 0.1 uM incubated for 48 hrs by propidium iodide staining based fluorescence assay (reference value: 100%); format: functional
Method in brief: (§1)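 ATRA-differentiated SH-SY5Y co-treated with compound and 20 mM 3-nitropropionic acid for 48 h; cell death by propidium iodide fluorescence, 3-NPA-treated signal set to 100 %.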

SH-SY5Y [3] = experiment: Neuroprotective activity against ATRA-differentiated and MPP+ induced cell death in human SH-SY5Y cells assessed as cell death at 0.1 uM incubated for 24 hrs by propidium iodide staining based fluorescence assay (reference value: 100%); format: functional
Method in brief: (§2)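 ATRA-differentiated SH-SY5Y co-treated with compound and 5 mM MPP+ for 24 h; cell death by propidium iodide fluorescence, MPP+-treated signal set to 100 %.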

SH-SY5Y [4] = experiment: Neuroprotective activity against ATRA-differentiated and 3-NPA induced cell death in human SH-SY5Y cells assessed as cell death at 1 uM incubated for 48 hrs by propidium iodide staining based fluorescence assay (reference value: 100%); format: functional; method in brief: as §1
SH-SY5Y [5] = experiment: Neuroprotective activity against ATRA-differentiated and MPP+ induced cell death in human SH-SY5Y cells assessed as cell death at 10 uM incubated for 24 hrs by propidium iodide staining based fluorescence assay (reference value: 100%); format: functional; method in brief: as §2
SH-SY5Y [6] = experiment: Neuroprotective activity against ATRA-differentiated and MPP+ induced cell death in human SH-SY5Y cells assessed as cell death at 1 uM incubated for 24 hrs by propidium iodide staining based fluorescence assay (reference value: 100%); format: functional; method in brief: as §2
SH-SY5Y [7] = experiment: Neuroprotective activity against ATRA-differentiated and 3-NPA induced cell death in human SH-SY5Y cells assessed as cell death at 10 uM incubated for 48 hrs by propidium iodide staining based fluorescence assay (reference value: 100%); format: functional; method in brief: as §1

SMILES	Activity (SH-SY5Y [1])	Activity (SH-SY5Y [2])	Activity (SH-SY5Y [3])	Activity (SH-SY5Y [4])	Activity (SH-SY5Y [5])	Activity (SH-SY5Y [6])	Activity (SH-SY5Y [7])
CC1CCC2(CC1)Nc1ccccc1-c1nc3ccc(Br)cn3c12 (centres undefined)	9.3%	92.1%	74.2%	71.3%	126.5%	52.3%	64%
c1ccc2c(c1)NC1(CCCCCC1)c1c-2nc2ccccn12	10.4%	74%	45.8%	69.9%	73.6%	28.6%	69%
CC(=O)N[C@@H](CS)C(=O)O [ACETYLCYSTEINE]		95.5%		80.8%			37%
CC1CCC2(CC1)Nc1ccccc1-c1nc3ccccn3c12 (centres undefined)	12%	82.3%	67.6%	64.2%	97.3%	33.6%	64.5%
Cc1ccn2c3c(nc2c1)-c1ccccc1NC31CCCC1	10.4%	86.9%	73.1%	59%	68.9%	31.9%	48.6%
Cc1ccn2c3c(nc2c1)-c1ccccc1NC3(C)C	13%	86.2%	65.7%	62.4%	59.7%	46.1%	52.9%
Cc1ccn2c3c(nc2c1)-c1ccccc1NC31CCC(C)CC1 (centres undefined)	10.9%	82.4%	61.6%	66.8%	105.9%	38.4%	67%
c1ccc2c(c1)NC1(CCCC1)c1c-2nc2ccccn12	10.1%	67.7%	63.9%	57.7%	42.6%	28.2%	54.5%
Cc1cccn2c3c(nc12)-c1ccccc1NC31CCCCC1	9.2%	76.6%	77.7%	66.1%	45.6%	44.4%	61.8%
Cc1cccn2c3c(nc12)-c1ccccc1NC31CCC(C)CC1 (centres undefined)	9%	86%	91.8%	65%	94%	53%	64.5%
Cc1cccn2c3c(nc12)-c1ccccc1NC31CCCCCC1	9.3%	83.8%	67.2%	71%	91.4%	38.8%	60.3%
Brc1ccc2nc3c(n2c1)C1(CCCCCC1)Nc1ccccc1-3	13.5%	90.7%	56.5%	81.4%	96.4%	43.5%	73.5%
Cc1cccn2c3c(nc12)-c1ccccc1NC3(C)C	11%	96.6%	79.6%	69.9%	70.8%	48.6%	56.4%
Cc1cccn2c3c(nc12)-c1ccccc1NC31CCCC1	8.2%	79.2%	86.7%	65.3%	52.8%	48%	60.5%
